Source: ChEMBL document CHEMBL1122895, “Aldose reductase inhibitors: a potential new class of agents for the pharmacological control of certain diabetic complications” (J Med Chem, 1985)

Legend:
[1] = molecular target: T1, Aldo-keto reductase family 1 member B1 (Homo sapiens, UniProt P15121); experiment: Inhibitory activity against human placental aldose reductase in 30 -70% (NH4)2SO4.
[2] = molecular target: T1, Aldo-keto reductase family 1 member B1; experiment: Inhibitory activity against human placental aldose reductase in Orange A column at day 2
Procedure, shortened: (§1)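 Human placental aldose reductase was purified at 4 °C. Enzyme activity was read photometrically at 340 nm, with 10 mM DL-glyceraldehyde as substrate. IC50 values came from simple linear regressions of Marquardt-Levenberg iterative curve fitting.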

[3] = molecular target: T1, Aldo-keto reductase family 1 member B1; experiment: Inhibitory activity against human placental aldose reductase in Sepharose 4B column at day 7
[4] = molecular target: T1, Aldo-keto reductase family 1 member B1; experiment: Inhibitory activity against human placental aldose reductase in Orange A column at day 8
[5] = molecular target: T1, Aldo-keto reductase family 1 member B1; experiment: Inhibitory activity against human placental aldose reductase in Sepharose 4B column at day 1; procedure, shortened: as §1
[6] = molecular target: T1, Aldo-keto reductase family 1 member B1; experiment: Inhibitory activity against human placental aldose reductase (HPAR).; procedure, shortened: as §1
[7] = molecular target: Aldo-keto reductase family 1 member B1 (Rattus norvegicus, UniProt P07943); experiment: Inhibitory activity against rat lens aldose reductase (RLAR).
[8] = molecular target: T1, Aldo-keto reductase family 1 member B1; experiment: Inhibitory activity against human placental aldose reductase in Sepharose 4B column at time 1
[9] = molecular target: T1, Aldo-keto reductase family 1 member B1; experiment: (§2) Inhibitory activity against human placental aldose reductase in Orange A column at time 2; procedure, shortened: as §1
[10] = molecular target: T1, Aldo-keto reductase family 1 member B1; experiment: as §2; remark: listed apart in the source
[11] = molecular target: T1, Aldo-keto reductase family 1 member B1; experiment: Inhibitory activity against human placental aldose reductase (HPAR); procedure, shortened: as §1

SMILES | IC50 [1] | IC50 [2] | IC50 [3] | IC50 [4] | IC50 [5] | IC50 [7] | IC50 [11] | other results
CCOC(=O)C(=O)Nc1cc([N+](=O)[O-])cc(C(=O)O)c1O | 7.3 µM | 3.2 µM | 8.3 µM | 4 µM | 4.5 µM |  |  | 
O=C(O)C1=CC(=O)C2C=CC(O)=CC2O1 (stereo not drawn) | 1.8 µM | 5.9 µM | 3.9 µM | 3.1 µM | 4.7 µM |  |  | 
O=C(O)CN1C(=O)c2cccc3cccc(c23)C1=O [ALRESTATIN] | 6.5 µM |  | 34 µM | 79 µM |  |  |  | IC50 [8]: 22 µM; IC50 [9]: 140 µM
O=c1c(Cl)c(-c2nn[nH]n2)oc2ccccc12 | 4.1 µM | 280 µM | 39 µM | 200 µM | 38 µM |  |  | 
CC(C)OC(=O)c1cc(=O)c2ccc(O)cc2o1 |  |  |  |  |  | 3100 nM | 4.3 µM | 
O=C(OCc1ccccc1)c1cc(=O)c2ccc(O)cc2o1 |  |  |  |  |  | 2500 nM | 3.2 µM | 
O=C(O)c1ccc2nc3cc(O)ccc3c(=O)n2c1 | 4.5 µM | 19 µM | 7.2 µM | 7.3 µM | 5 µM |  |  | 

Continued, in another order:

IC50 [1] | IC50 [2] | IC50 [3] | IC50 [4] | IC50 [5] | IC50 [7] | IC50 [11] | SMILES | other results
 |  |  |  |  | 2200 nM |  | O=C(O)c1cc(=O)c2ccc(O)cc2o1 | IC50 [6]: 1800 nM
7.1 µM |  | 16 µM | 9 µM |  |  |  | CC1OC(O)C(O)C(O)C1Oc1c(-c2ccc(O)c(O)c2)oc2cc(O)cc(O)c2c1=O (stereo not drawn) | IC50 [8]: 14 µM; IC50 [10]: 16 µM
 |  |  |  |  | 2300 nM | 5 µM | CCOC(=O)c1cc(=O)c2ccc(O)cc2o1 | 
